HSF1 inh: HSF1 inhibition; 0.77% of 300,000 active; NIH3T3-HGL HSE-luciferase, MG132-induced, luminescence 8 h; stronger effect = lower value; AID 2098; activity change, negative = inhibition, % at 7.5 µM (by protocol);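 active = more than half of replicate wells show activity change below -50%, luminescence cut by over half; inconclusive = some wells, but at most half, below -50%; inactive = no replicate well below -50%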;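 also: luciferase reports HSF-1 transcriptional activity via heat shock element; 0% = median of DMSO wells and -100% = zero luminescence signal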
Jurkat NFkB inh: inhibitors of the PMA/ionomycin-induced NF-kB reporter in Jurkat cells | PMA/ionomycin-induced NF-kB luciferase reporter, luminescence | inhibition, % at 4 µM | 0.53% of 330,000 active; in the data active = inhibition above about 50%
697 NFkB inh: lowers PMA/ionomycin-induced NF-kB signal in 697 B cells | 697 B-cell NF-kB luciferase reporter, 16 h | 0.33% of 330,000 active | inhibition, % at 4 µM | AID 435022; in the data active = inhibition above about 35%
T cruzi inh: T. cruzi replication inhibition; inhibition, % (no concentration beside the values); AID 1885; 1.4% of 300,000 active; T. cruzi beta-gal in NIH3T3, luminescence, 90 h;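 active = mean inhibition across valid replicates above about 55%, limit read from the data; inconclusive = mean below that limit but half or more replicates reach it; inactive = mean below it, under half of replicates reach it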;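 also: signal also drops with host cell toxicity which is not excluded here; 0% = plate median of DMSO wells and 100% = zero luminescence signal; higher percent means less beta-gal luminescence so fewer parasites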
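System: NIH/3T3 fibroblasts plus reporter T. cruzi. Medium: DMEM plus 2% FBS. Probe or stimulus: 5000 reporter trypomastigotes per well. Compound: single 50 nL compound addition per well in DMSO. Incubation: co-culture of at least 90 h after 3 h attachment. Detection: GalScreen β-gal luminescence, detergent lysis, 60 min. Evaluation: parasite load inhibition, %.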
HSF1 activator: increases HSF-1 driven luciferase reporter signal. activation, % at 9 µM. AID 504408. 1.7% of 300,000 active. NIH3T3-HGL HSF-1 luciferase reporter, MG132, 8 h; 100% = twice DMSO control signal;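 active = mean replicate activation of at least 50% with a set share of replicates each reaching 50%; inconclusive = only one of those two conditions met; inactive = mean below 50% and too few replicates reaching it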;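 also: 0% = median of the neutral control wells and 100% = twice that signal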
GPR7 antagonist: antagonists of human GPR7 (neuropeptides B/W receptor 1) | P48145 | GPR7-expressing cells, fluorescence antagonist assay | inhibition, % at 4.4 µM | 1.1% of 290,000 active | AID 1861; in the data active = inhibition above about 16%, passing the limit was not always enough;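 also: cells stimulated with the agonist NPW; 0% = agonist with vehicle and 100% = vehicle without agonist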
Target sequence (P48145 whole entry, looked up): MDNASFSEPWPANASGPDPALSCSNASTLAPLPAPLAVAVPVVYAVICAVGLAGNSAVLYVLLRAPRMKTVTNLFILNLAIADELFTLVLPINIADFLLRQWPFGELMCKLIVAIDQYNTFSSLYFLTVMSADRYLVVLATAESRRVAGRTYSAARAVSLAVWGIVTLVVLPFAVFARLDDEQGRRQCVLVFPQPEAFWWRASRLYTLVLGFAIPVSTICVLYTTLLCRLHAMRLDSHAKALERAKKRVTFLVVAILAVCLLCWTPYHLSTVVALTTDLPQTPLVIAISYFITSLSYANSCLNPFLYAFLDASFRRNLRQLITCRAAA
* = called active by the depositor; ? = inconclusive; · = no result shown. This is a sample that favours compounds with a hit; in the whole collection about 4.8% have one here.

SMILES	HSF1 inh	Jurkat NFkB inh	697 NFkB inh	T cruzi inh	HSF1 activator	GPR7 antagonist
CCOC(=O)/C(=C\c1cccc(O)c1)c1nc2sc(C)c(C)c2c(=O)[nH]1	114	9	12	-10	161*	6
CC1CC(C)CN(C(=O)CCS(=O)(=O)c2ccc3c(c2)NC(=O)CS3)C1 (stereo not given)	31	4	-2	13	85*	3
O=C(c1ccco1)c1nnn(Cc2ccccc2)c1-c1ccccc1	39	-2	-19	15	64*	-11
COc1ccc(/C=N/Nc2nc3ccccc3o2)cc1O	18	-59	1	5	33	-4
CCCCN(C(=O)CSCC(=O)Nc1ccc(C)cc1)c1c(N)n(CC(C)C)c(=O)[nH]c1=O	·	3	24	·	·	·
Cc1cc(NS(=O)(=O)c2ccc(NC(=O)c3c(F)c(F)c(F)c(F)c3F)cc2)nc(C)n1	-4	2	-3	-1	0	-2
Nc1nc(-c2cc3ccccc3o2)cs1	48	-98	-65	-9	62*	-10
Cc1ccc2c(CC(=O)N3CCc4ccccc43)coc2c1	76	-104	-172	9	77*	-6
C/C(=N\NC(=O)c1cccc(N/N=C(\C)c2cc(O)ccc2O)c1)c1cc(O)ccc1O	26	-2	-37	-49	64*	3
CCCn1c(NC(=S)Nc2ccccc2)nc2ccccc21	-9	-3	-23	46	-6	-7
CCC(C)NC(=O)c1cc2cc3ccc(OC)cc3nc2o1 (stereo not given)	27	-43	-23	-13	63*	13
O=C1C(Cl)=C(Nc2ccc(O)cc2)C(=O)c2ccccc21	11	-7	-6	63*	15	38*
CN(C)C(=O)c1nc2ccc(Cl)cn2c1CNCc1ccccc1OC(F)(F)F	-6	14	9	-2	3	4
COC(=O)c1c(N2C(=O)[C@H]3[C@@H](C2=O)[C@]2(C(=O)Nc4c(C)cccc42)N2CCC[C@@H]32)sc(C)c1C	-74*	3	24	-5	-79	11
COc1cc2c(cc1OC)CN(CC(=O)Nc1ccc(C)c(C)c1)CC2	-3	-4	-10	-4	-15	-3
COc1cc(/C=c2\s/c(=C(/C#N)C(=O)N3CCCC3)n(-c3ccccc3)c2=O)ccc1O	·	14	30	·	·	-1
Cc1ccc(Cl)cc1N1CCN(Cc2cc3c(cc2O)CCC3)CC1	-23	8	-14	58*	-41	4
Cc1ccnc(NS(=O)(=O)c2ccccc2)c1	0	-6	-9	2	6	24
COc1cccc(CN(C)Cc2nc(Cc3ccccc3Cl)no2)c1	0	9	4	-2	19	-13
Cc1cccc2cc3c(N)c(C(=O)N4CCOCC4)sc3nc12	36	1	-17	-10	81*	-8
CCCCN(C(=O)c1ccc(C)c(S(=O)(=O)N2CCOCC2)c1)c1c(N)n(CCCC)c(=O)[nH]c1=O	-7	-2	-5	-9	3	·
OCc1cn(-c2ccccc2)nc1-c1cc2ccccc2o1	32	-145	-141	1	63*	-2
O=c1c(C(c2ccccc2)c2c(O)nc3n(c2=O)CCS3)c(O)nc2n1CCS2	-8	10	17	-16	-29	5
CC1(C)CC(NC(=O)c2ccc(Cl)c(Cl)c2)CC(C)(C)N1	-10	6	-1	-4	15	-1
C[C@@H]1CN([C@H](C)CO)C(=O)Cc2cc(NS(=O)(=O)c3cn(C)cn3)ccc2O[C@H]1CN(C)S(=O)(=O)c1ccc(Cl)cc1	·	-2	2	·	·	·
SMILES	HSF1 inh	Jurkat NFkB inh	697 NFkB inh	T cruzi inh	HSF1 activator	GPR7 antagonist
COc1ccc(-c2c(-c3ccccc3OC)sc3ccccc23)cc1C=O	·	-9	-40	·	·	·
COc1ccc(C2C(Oc3ccccc3)C(=O)N2c2cc(C)ccc2C)cc1OC (stereo not given)	23	-15	2	60*	?	21
Cc1ccnc(NC(c2ccsc2)c2ccc3ccc(C)nc3c2O)c1 (stereo not given)	-54*	9	-30	63*	-67	-11
C/C(CC(=O)NC12CC3CC(CC(C3)C1)C2)=N\NC(=O)c1ccc(C)cc1	16	-4	-18	2	35	-6
Cc1cc(C)c(OCCCCCn2ccnc2)c(C)c1	0	-33	-47	48	14	-20
Cc1cc(S(=O)(=O)Nc2nc(CN3CCOCC3)nc3sc4c(c23)CCC4)ccc1F	·	2	-5	·	·	·
COC(=O)c1ccc2c(c1)C(C)(C)C(/C=C/c1ccc(O)cc1)=[N+]2C	80	45	-66	52	85*	10
COc1cc(/C=C(\C#N)C(=O)Nc2cccc(C(=O)O)c2)ccc1OCc1ccc(F)cc1	51	-57	2	-8	77*	12
CC[C@]12c3[nH]c4ccccc4c3CCN1C(=O)C(CC(=O)NCc1cccc(C(F)(F)F)c1)C[C@@H]2C(=O)N1CCN(C(=O)c2ccco2)CC1 (stereo not given in full)	·	3	-15	·	·	·
O=C(OC1CCCCC1)c1ccc(NC(=O)C2CCCCC2)cc1	13	-26	-59	9	32	-7
COc1ccc(-n2c(=O)c3ccccc3c3ccccc3c2=O)c(OC)c1	-4	-2	9	-21	3	-11
CCCC(C)NS(=O)(=O)c1ccccc1 (stereo not given)	-59*	1	9	-8	-68	-14
Cc1cc([N+](=O)[O-])ccc1NC(=O)c1sc2ncn(CC(=O)N3CCOCC3)c(=O)c2c1C	15	-12	5	-15	38	4
O=S(=O)(c1ccc(Cl)cc1)N1CCN(C2CCN(Cc3ccccc3)CC2)CC1	-3	14	-31	61*	-14	0
S=C(NCCN1CCCCC1)Nc1ccccc1	-1	16	7	-9	-16	-4
CCOc1ccccc1CN1CCNC(=O)C1CC(=O)NCc1cc(C)n(C)n1 (stereo not given)	-4	10	7	-10	6	-10
Cc1ccc(C(=O)n2cnnc2N)cc1C	-9	7	-3	-9	-1	-6
C=C(C)CNC(=S)Nc1cccc(N)n1	-2	·	·	-13	-1	-1
CSc1ncc(C(=O)Nc2cccnc2)c(C(F)(F)F)n1	-79*	-3	0	-8	-84	-13
N#C/C(=C\c1ccc(Sc2ccc(Cl)cc2)o1)c1nc2ccccc2[nH]1	·	·	·	·	·	-3
CC1CN(C(=O)c2cc(S(=O)(=O)N(C)c3ccc(F)cc3)ccc2Cl)CC(C)O1 (stereo not given)	-71*	3	-52	16	-76	6
COc1ccc2cc(C(=O)/C=C/c3cc(OC)c(OC)c(OC)c3)ccc2c1	55	35	19	3	95*	14
CC1Cc2cc(/C(O)=C3/C(=O)C(=O)N(CC4CCCO4)C3c3ccco3)ccc2O1 (stereo not given)	-56*	-28	6	-4	-67	-14

Assay outcomes from PubChem.
